Measured values taken from article PMC6626631 (Biochemical and biophysical research communications, 2018).
pIC50: −log10 of the molar value. Entries after “also recorded” stand apart in the source; their conditions may differ.

Key:
Type in all cases: biochemical
[1] = target: Human DRP1 (1—699) (Homo sapiens, UniProt O00429); test: Liposome-dependent malachite green GTPase activity assay, DRP1
Outline: (§1)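 Ni-NTA-purified E. coli enzyme (tag removed for dynamin-1, OPA1), 0.6 μM, preincubated 20 min RT with 80:20 soybean polar lipid:cardiolipin liposomes (0.1 mg/mL) and compound or DMSO; started by 1 mM GTP at 37 °C in 10 mM Hepes pH 7.0, 100 mM KCl, 4 mM MgCl2, 1% DMSO. EDTA stop, malachite green, A650 to phosphate rate; IC50 4-parameter fit.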

[2] = target: DRP1 (Homo sapiens, UniProt O00429); test: Malachite green GTPase activity assay in the absence of liposomes, DRP1; details: dose response in presence vs absence of liposomes
DRP1, sequence (O00429 1-699 isoform O00429-4): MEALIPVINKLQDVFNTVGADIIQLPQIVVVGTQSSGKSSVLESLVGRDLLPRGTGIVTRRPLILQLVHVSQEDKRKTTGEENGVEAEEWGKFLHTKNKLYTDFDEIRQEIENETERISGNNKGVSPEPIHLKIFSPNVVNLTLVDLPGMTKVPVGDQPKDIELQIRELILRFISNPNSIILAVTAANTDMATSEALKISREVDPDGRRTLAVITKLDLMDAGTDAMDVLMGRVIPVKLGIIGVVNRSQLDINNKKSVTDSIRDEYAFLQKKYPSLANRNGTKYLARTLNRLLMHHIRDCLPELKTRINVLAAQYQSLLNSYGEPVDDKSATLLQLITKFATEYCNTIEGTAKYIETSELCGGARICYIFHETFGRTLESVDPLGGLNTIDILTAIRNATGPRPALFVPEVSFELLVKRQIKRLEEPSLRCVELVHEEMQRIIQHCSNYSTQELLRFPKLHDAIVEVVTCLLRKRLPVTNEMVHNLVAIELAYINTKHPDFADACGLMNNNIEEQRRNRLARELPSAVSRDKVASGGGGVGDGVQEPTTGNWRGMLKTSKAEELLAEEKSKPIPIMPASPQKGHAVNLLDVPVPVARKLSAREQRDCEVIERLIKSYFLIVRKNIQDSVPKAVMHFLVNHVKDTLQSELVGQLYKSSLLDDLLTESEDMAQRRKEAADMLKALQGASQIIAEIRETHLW

[3] = target: T1, dynamin-1 (1—752) (Homo sapiens, UniProt Q05193); test: Liposome-dependent malachite green GTPase activity assay, dynamin-1; details: read-out: Potency of inhibition, dynamin-1; data not shown
T1 sequence (Q05193 1-752): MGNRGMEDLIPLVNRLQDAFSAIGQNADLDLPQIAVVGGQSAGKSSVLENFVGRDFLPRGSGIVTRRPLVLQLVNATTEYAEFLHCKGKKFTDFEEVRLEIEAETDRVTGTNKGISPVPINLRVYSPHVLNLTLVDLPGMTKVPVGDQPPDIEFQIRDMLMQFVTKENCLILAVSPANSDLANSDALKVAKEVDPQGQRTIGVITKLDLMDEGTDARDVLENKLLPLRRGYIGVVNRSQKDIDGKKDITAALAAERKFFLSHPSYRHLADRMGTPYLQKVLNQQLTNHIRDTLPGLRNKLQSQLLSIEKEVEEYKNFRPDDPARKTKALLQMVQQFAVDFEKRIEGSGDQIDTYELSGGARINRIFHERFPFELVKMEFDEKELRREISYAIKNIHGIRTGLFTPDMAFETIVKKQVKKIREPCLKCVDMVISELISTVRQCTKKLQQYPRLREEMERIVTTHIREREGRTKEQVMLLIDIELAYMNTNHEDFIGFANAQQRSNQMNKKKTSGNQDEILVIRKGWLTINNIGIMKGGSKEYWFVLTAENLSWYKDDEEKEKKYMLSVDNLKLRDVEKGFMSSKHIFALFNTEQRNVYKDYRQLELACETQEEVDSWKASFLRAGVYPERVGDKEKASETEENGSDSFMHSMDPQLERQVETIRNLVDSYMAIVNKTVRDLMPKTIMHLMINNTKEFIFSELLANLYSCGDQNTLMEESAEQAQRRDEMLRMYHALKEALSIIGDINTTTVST
Outline: as §1

[4] = target: T2, OPA1 (195—960) (Homo sapiens, UniProt O60313); test: Liposome-dependent malachite green GTPase activity assay, OPA1; details: read-out: Potency of inhibition, OPA1; data not shown
T2 sequence (O60313 195-960): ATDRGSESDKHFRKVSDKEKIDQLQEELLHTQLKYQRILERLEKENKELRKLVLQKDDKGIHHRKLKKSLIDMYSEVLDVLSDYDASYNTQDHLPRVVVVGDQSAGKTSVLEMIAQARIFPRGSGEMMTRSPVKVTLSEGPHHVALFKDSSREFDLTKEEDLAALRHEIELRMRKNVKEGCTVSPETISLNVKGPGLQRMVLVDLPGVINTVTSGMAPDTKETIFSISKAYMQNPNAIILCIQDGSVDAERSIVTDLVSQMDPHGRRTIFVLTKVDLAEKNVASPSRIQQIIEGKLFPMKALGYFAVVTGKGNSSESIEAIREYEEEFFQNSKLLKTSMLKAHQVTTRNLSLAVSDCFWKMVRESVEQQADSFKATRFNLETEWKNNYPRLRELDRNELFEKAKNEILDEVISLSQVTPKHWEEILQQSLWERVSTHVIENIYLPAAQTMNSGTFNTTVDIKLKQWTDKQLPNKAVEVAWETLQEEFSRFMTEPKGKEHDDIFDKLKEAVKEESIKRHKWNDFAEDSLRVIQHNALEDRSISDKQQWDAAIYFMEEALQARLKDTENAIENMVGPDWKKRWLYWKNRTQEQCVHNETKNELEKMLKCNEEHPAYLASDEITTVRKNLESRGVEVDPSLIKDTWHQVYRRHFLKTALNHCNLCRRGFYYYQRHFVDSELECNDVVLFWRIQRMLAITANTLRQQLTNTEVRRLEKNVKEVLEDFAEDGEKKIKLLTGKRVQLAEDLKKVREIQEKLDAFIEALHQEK
Outline: as §1

Human DRP1 (1—699), sequence (O00429 1-699 isoform O00429-4): as the sequence (O00429 1-699 isoform O00429-4) above

| Potency/activity in the absence of liposomes [2] | pIC50 [3] | pIC50 [4] | pIC50 ([1]; read-out: Potency of inhibition, DRP1, data not shown) | Structure (SMILES) | Inhibition of DRP1 GTPase activity (in words) ([1]; presence of liposomes, up to 100 μM compound concentration) |
| --- | --- | --- | --- | --- | --- |
| – | – | – | – | COc1cc(-n2c(=S)[nH]c3ccccc3c2=O)c(Cl)cc1Cl [mdivi-1] | did not inhibit oligomeric DRP1 GTPase activity; also recorded: do not inhibit DRP1 up to 100 μM |
| unaffected by liposomes | 3.30 to 3.52 | 3.30 to 3.52 | 3.30 to 3.52 | Nc1nc2c(ncn2[C@@H]2O[C@H](COP(=O)(O)OP(=O)(O)OP(O)(O)=S)[C@@H](O)[C@H]2O)c(=O)[nH]1 [GTPγS] | – |
